Reference: ChEMBL document CHEMBL1765015, “Discovery of a potent and efficacious peptide derivative for δ/μ opioid agonist/neurokinin 1 antagonist activity with a 2',6'-dimethyl-L-tyrosine: in vitro, in vivo, and NMR-based structural studies” (J Med Chem, 2011)

Legend:
Plasma = assay: Metabolic stability in rat plasma after up to 6 hrs; type: ADME, cell-free
Summary of the method: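 DMSO stock diluted 1000-fold into rat plasma, giving 50 μg/mL final, and incubated at 37 °C. Aliquots taken at 1, 2, 4 and 6 h, proteins precipitated with acetonitrile, and remaining parent measured by HPLC. Three independent experiments, mean ± SD; half-life calculated.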

[1] = molecular target: Substance-P receptor (Cavia porcellus) (UniProt P30547); assay: Antagonist activity at NK1 receptor in guinea pig ileum assessed as inhibition of substance P-induced muscle contraction; type: functional, tissue-based
Chain of Substance-P receptor (Cavia porcellus) (P30547 whole entry): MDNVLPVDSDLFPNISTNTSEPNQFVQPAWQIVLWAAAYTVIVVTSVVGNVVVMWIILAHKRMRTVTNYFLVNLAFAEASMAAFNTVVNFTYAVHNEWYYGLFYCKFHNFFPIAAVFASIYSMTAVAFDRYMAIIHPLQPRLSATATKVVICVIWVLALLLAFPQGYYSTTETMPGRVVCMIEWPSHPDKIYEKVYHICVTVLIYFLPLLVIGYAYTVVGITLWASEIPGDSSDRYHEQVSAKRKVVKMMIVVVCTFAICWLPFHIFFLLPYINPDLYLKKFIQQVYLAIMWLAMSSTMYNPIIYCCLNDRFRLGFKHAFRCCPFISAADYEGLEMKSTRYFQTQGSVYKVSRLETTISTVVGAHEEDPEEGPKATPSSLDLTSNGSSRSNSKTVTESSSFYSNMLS

[2] = molecular target: T1, Delta-type opioid receptor (Homo sapiens, UniProt P41143); assay: Displacement of [3H]DPDPE from human delta opioid receptor expressed in mouse HN9.10 cells; type: cell-based
T1 sequence (P41143 whole entry): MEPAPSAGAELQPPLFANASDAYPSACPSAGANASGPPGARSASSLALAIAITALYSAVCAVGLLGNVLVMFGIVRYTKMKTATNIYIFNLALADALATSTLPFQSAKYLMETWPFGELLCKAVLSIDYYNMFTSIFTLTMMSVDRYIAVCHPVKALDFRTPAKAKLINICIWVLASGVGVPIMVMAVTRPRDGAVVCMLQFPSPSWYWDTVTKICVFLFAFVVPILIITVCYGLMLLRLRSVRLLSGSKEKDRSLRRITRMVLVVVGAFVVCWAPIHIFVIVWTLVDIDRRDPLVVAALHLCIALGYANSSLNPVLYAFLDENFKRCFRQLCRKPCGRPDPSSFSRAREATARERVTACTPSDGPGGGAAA

Substance-P receptor [3] = molecular target: Substance-P receptor (Rattus norvegicus, UniProt P14600); assay: Displacement of [3H]substance P from rat NK1 receptor expressed in CHO cells; type: cell-based
Chain of Substance-P receptor (Rattus norvegicus, UniProt P14600) (P14600 whole entry): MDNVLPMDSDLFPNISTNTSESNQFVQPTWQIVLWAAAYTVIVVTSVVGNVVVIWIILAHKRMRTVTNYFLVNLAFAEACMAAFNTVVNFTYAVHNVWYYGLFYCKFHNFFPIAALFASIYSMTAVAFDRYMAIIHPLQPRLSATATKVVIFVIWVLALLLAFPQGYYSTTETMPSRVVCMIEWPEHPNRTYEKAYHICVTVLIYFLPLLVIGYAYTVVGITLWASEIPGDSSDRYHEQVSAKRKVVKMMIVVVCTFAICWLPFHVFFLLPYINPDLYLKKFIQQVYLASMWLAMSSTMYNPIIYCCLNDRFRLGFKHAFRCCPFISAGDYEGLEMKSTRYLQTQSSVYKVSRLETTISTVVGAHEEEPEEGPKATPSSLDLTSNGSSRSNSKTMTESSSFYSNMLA

Mu-type opioid receptor [4] = molecular target: T2, Mu-type opioid receptor (Rattus norvegicus, UniProt P33535); assay: Displacement of [3H]DAMGO from rat mu opioid receptor expressed in mouse HN9.10 cells; type: cell-based
T2 sequence (P33535 whole entry): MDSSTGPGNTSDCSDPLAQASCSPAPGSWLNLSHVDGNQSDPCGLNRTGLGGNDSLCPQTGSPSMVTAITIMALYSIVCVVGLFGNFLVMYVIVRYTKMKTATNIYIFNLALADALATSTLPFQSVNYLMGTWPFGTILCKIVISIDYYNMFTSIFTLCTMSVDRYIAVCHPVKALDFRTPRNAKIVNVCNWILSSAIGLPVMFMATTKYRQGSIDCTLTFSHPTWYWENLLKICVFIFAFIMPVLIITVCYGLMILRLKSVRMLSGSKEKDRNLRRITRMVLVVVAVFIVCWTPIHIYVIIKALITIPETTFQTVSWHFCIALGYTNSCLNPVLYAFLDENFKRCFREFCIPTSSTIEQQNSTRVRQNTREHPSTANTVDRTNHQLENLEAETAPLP

Substance-P receptor [5] = molecular target: Substance-P receptor (Homo sapiens, UniProt P25103); assay: Displacement of [3H]substance P from human NK1 receptor expressed in CHO cells; type: cell-based
Chain of Substance-P receptor (Homo sapiens, UniProt P25103) (P25103 whole entry): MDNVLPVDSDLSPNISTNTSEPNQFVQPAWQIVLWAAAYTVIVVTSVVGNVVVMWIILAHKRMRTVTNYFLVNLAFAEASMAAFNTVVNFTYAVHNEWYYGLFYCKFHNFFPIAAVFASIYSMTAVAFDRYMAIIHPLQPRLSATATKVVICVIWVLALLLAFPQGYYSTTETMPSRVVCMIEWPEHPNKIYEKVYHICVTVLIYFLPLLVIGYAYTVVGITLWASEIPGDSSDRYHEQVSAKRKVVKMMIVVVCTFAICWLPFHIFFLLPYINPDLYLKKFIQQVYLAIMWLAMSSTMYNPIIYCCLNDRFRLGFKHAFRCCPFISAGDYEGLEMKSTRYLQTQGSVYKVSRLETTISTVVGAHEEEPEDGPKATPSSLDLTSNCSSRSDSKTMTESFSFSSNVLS

[6] = molecular target: T1, Delta-type opioid receptor; assay: Agonist activity at human opioid delta receptor expressed in mouse HN9.10 cells assessed as [35S]GTPgammaS binding; type: functional, cell-based
Summary of the method: (§1)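 [35S]GTPγS binding on membranes of HN9.10 cells stably expressing human DOR or rat MOR, about 1 pmol receptor/mg membrane protein. logEC50 from non-linear regression of at least two independent experiments in duplicate; EC50 is the antilog. Emax given as percent stimulation.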

[7] = molecular target: Mu-type opioid receptor (Rattus norvegicus) (UniProt P33535); assay: Agonist activity at rat mu opioid receptor expressed in mouse HN9.10 cells assessed as [35S]GTPgammaS binding relative to control; type: functional, cell-based; summary of the method: as §1
Chain of Mu-type opioid receptor (Rattus norvegicus) (P33535 whole entry): as the sequence (P33535 whole entry) above

[8] = molecular target: T1, Delta-type opioid receptor; assay: Agonist activity at human opioid delta receptor expressed in mouse HN9.10 cells assessed as [35S]GTPgammaS binding relative to control; type: functional, cell-based; summary of the method: as §1
[9] = molecular target: Delta-type opioid receptor (Mus musculus, UniProt P32300); assay: Agonist activity at delta opioid receptor in mouse vas deferens assessed as inhibition of electrically-stimulated muscle contraction; type: functional, tissue-based
Chain of Delta-type opioid receptor (Mus musculus, UniProt P32300) (P32300 whole entry): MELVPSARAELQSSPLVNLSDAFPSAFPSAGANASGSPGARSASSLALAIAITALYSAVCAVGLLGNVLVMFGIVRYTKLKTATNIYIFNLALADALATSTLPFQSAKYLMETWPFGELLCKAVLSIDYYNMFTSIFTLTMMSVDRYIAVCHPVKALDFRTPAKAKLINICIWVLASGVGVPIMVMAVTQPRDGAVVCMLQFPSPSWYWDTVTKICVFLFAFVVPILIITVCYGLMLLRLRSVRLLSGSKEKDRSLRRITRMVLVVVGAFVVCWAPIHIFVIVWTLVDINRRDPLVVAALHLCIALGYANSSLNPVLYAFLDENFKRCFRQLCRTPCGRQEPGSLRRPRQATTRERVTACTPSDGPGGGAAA

Mu-type opioid receptor [10] = molecular target: Mu-type opioid receptor (Cavia porcellus, UniProt P97266); assay: Agonist activity at mu opioid receptor in guinea pig ileum assessed as inhibition of electrically-stimulated muscle contraction; type: functional, tissue-based
Chain of Mu-type opioid receptor (Cavia porcellus, UniProt P97266) (P97266 whole entry): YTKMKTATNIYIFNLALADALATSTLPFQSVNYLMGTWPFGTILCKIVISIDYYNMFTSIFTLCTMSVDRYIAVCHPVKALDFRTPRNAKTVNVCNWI

Rattus norvegicus = assay: Antinociceptive activity in Sprague-Dawley rat assessed as time required to maximum activity on reduction in infrared heat-induced paw withdrawal latency at 10 ug administered intrathecally; type: functional
Summary of the method: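 Male Sprague-Dawley rats (200-225 g) fitted with a lumbar intrathecal catheter under ketamine/xylazine and given 5-7 days recovery. Dose of 10 μg in 5 μL i.t., followed by air bubble and saline flush. Radiant heat applied to left hind paw after 20 min acclimation, with 33.0 s cutoff. Baseline taken 30 min before dosing; […], mean ± SEM.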

Mu-type opioid receptor [11] = molecular target: T2, Mu-type opioid receptor; assay: Agonist activity at rat mu opioid receptor expressed in mouse HN9.10 cells assessed as [35S]GTPgammaS binding; type: functional, cell-based

| Compound | Stability (Plasma) | Ke [1] [nM] | IC50 [2] [nM] | IC50 (Substance-P receptor [3]) [nM] | IC50 (Mu-type opioid receptor [4]) [nM] | IC50 (Substance-P receptor [5]) [nM] | EC50 ([6]; read-out: pEC50 (converted)) [nM] | Emax [7] [%] | Emax [8] [%] | Ki (Substance-P receptor [3]) [nM] | EC50 ([6]; read-out: EC50) [nM] | IC50 [9] [nM] | IC50 (Mu-type opioid receptor [10]) [nM] | Ki (Substance-P receptor [5]) [nM] | Time (Rattus norvegicus) [min] | Ki [2] [nM] | EC50 (Mu-type opioid receptor [11]; read-out: EC50) [nM] | EC50 (Mu-type opioid receptor [11]; read-out: pEC50 (converted)) [nM] |
| --- | --- | --- | --- | --- | --- | --- | --- | --- | --- | --- | --- | --- | --- | --- | --- | --- | --- | --- |
| CSCC[C@H](NC(=O)[C@H](Cc1ccccc1)NC(=O)CNC(=O)[C@@H](C)NC(=O)[C@@H](N)Cc1c(C)cc(O)cc1C)C(=O)N1CCC[C@H]1C(=O)N[C@@H](CC(C)C)C(=O)N[C@@H](Cc1c[nH]c2ccccc12)C(=O)NCc1cc(C(F)(F)F)cc(C(F)(F)F)c1 | Stable | 7.5 | 0.38 | 5.13 | 4.27 | 0.0182 | – | – | – | – | – | – | – | – | – | – | – | – |
| CCCC[C@H](NC(=O)[C@H](Cc1ccccc1)NC(=O)CNC(=O)[C@@H](C)NC(=O)[C@@H](N)Cc1c(C)cc(O)cc1C)C(=O)N1CCC[C@H]1C(=O)N[C@@H](CC(C)C)C(=O)N[C@@H](Cc1c[nH]c2ccccc12)C(=O)NCc1cc(C(F)(F)F)cc(C(F)(F)F)c1 | – | 13 | 24 | – | – | 0.166 | 0.126 | – | – | – | – | – | – | – | – | – | – | – |
| CCCC[C@H](NC(=O)[C@H](Cc1ccccc1)NC(=O)CNC(=O)[C@@H](C)NC(=O)[C@@H](N)Cc1c(C)cc(O)cc1C)C(=O)N1CCC[C@H]1C(=O)N[C@@H](CC(C)C)C(=O)N[C@@H](Cc1c[nH]c2ccccc12)C(=O)NCc1cccc(C(F)(F)F)c1 | – | 14 | 8.51 | 389 | – | 2.19 | 0.437 | 17 | 50 | 140 | 0.2 | 8.7 | 22 | 1 | – | – | – | – |
| CSCC[C@H](NC(=O)[C@H](Cc1ccccc1)NC(=O)CNC(=O)[C@@H](C)NC(=O)[C@@H](N)Cc1ccc(O)cc1)C(=O)N1CCC[C@H]1C(=O)N[C@@H](CC(C)C)C(=O)N[C@@H](Cc1c[nH]c2ccccc12)C(=O)NCc1cc(C(F)(F)F)cc(C(F)(F)F)c1 | – | – | – | – | – | – | – | – | – | – | – | – | – | – | 15 | – | – | – |
| CCCC[C@H](NC(=O)[C@H](Cc1ccccc1)NC(=O)CNC(=O)[C@@H](C)NC(=O)[C@@H](N)Cc1c(C)cc(O)cc1C)C(=O)N1CCC[C@H]1C(=O)N[C@@H](CC(C)C)C(=O)N[C@@H](Cc1c[nH]c2ccccc12)C(=O)NCc1ccc(OC)c(OC)c1 | – | 24 | 0.316 | 891 | 0.631 | 2 | – | 48 | 42 | 320 | 0.6 | 8.8 | 23 | 0.95 | – | 0.15 | 0.72 | 0.955 |
| CN1CC[C@]23c4c5ccc(O)c4O[C@H]2[C@@H](O)C=C[C@H]3[C@H]1C5 [MORPHINE] | – | – | – | – | – | – | – | – | – | – | – | – | – | – | 20 | – | – | – |
| CCCC[C@H](NC(=O)[C@H](Cc1ccccc1)NC(=O)CNC(=O)[C@@H](C)NC(=O)[C@@H](N)Cc1c(C)cc(O)cc1C)C(=O)N1CCC[C@H]1C(=O)N[C@@H](CC(C)C)C(=O)N[C@@H](Cc1c[nH]c2ccccc12)C(=O)N(C)Cc1cc(C(F)(F)F)cc(C(F)(F)F)c1 | – | 6.1 | 0.977 | 30.9 | 3.31 | 0.468 | 7.08 | – | 49 | – | 2.3 | 14 | 110 | – | – | – | 8 | – |
